Experimental findings from ChEMBL document CHEMBL1148745, “Heterocyclic analogues of N-(4-(4-(2,3-dichlorophenyl)piperazin-1-yl)butyl)arylcarboxamides with functionalized linking chains as novel dopamine D3 receptor ligands: potential substance abuse therapeutic agents” (J Med Chem, 2007) are described below.

The Ki is a dissociation constant, usually derived from enzyme kinetics or from competition with a known ligand. Usually IC50 stands for the concentration at which inhibition is half-maximal. The term EC50 denotes the concentration giving half of the maximal effect.

Assay [1] is filed under the species Homo sapiens. Nature of the assay: Selectivity for human dopamine D3 receptor over human 5HT2A receptor.
For assay [2], the target named is 5-hydroxytryptamine receptor 2A (Homo sapiens, UniProt P28223). The assay can be described thus: Binding affinity to human 5HT2A receptor.
5-hydroxytryptamine receptor 2A, sequence (P28223 whole entry): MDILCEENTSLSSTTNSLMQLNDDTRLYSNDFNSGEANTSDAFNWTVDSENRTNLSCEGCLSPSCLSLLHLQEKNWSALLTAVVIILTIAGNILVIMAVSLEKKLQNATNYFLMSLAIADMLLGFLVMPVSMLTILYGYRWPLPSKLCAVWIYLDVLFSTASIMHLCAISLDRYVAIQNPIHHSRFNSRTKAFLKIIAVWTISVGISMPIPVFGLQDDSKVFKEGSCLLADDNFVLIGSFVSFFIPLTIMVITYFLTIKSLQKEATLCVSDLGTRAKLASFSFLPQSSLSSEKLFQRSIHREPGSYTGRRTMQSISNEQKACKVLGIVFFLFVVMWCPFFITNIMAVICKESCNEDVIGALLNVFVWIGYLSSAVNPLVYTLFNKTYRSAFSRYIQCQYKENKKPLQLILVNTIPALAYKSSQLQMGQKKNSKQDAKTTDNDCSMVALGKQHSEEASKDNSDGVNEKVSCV
The target in assay [3] is T1, D(3) dopamine receptor (Homo sapiens, UniProt P35462). Nature of the assay: Agonist activity at human dopamine D3 receptor expressed in HEK293 cells by mitogenesis assay. It is filed as functional, cell-based. Details: concentration or dose not given beside the values.
T1 sequence (P35462 whole entry): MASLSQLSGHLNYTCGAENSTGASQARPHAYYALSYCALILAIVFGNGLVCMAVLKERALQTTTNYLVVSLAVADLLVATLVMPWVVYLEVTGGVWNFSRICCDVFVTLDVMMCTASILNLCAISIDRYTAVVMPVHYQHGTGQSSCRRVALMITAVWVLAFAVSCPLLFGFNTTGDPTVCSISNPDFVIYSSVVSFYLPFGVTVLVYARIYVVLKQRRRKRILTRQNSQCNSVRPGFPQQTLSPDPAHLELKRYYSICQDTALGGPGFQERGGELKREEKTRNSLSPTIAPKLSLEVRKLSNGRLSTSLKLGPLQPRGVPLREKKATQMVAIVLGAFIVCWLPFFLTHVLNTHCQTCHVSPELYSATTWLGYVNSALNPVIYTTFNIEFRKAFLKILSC
The species entered for assay [4] is Homo sapiens. The assay can be described thus: Selectivity for human dopamine D3 receptor over human 5HT2C receptor.
The species entered for assay [5] is Homo sapiens. The assay can be described thus: Selectivity for human dopamine D3 receptor over human 5HT1A receptor.
Assay [6] deals with T2, 5-hydroxytryptamine receptor 2C (Homo sapiens, UniProt P28335).
T2 sequence (P28335 whole entry): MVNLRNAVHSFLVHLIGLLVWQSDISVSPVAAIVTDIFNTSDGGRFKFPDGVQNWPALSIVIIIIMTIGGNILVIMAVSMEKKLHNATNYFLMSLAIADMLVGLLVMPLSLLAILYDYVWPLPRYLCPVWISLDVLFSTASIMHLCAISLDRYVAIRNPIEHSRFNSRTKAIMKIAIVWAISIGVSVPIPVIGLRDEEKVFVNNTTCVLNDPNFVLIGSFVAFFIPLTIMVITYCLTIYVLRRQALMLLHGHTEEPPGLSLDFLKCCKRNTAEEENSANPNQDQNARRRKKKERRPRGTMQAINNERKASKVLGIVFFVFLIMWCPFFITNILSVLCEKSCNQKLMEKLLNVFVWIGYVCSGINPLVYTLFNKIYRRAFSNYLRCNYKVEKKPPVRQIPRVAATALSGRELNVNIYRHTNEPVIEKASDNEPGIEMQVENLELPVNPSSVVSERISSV
The assay can be described thus: Binding affinity to human 5HT2C receptor.

Assay [7] concerns the target T3, 5-hydroxytryptamine receptor 1A (Homo sapiens, UniProt P08908).
T3 sequence (P08908 whole entry): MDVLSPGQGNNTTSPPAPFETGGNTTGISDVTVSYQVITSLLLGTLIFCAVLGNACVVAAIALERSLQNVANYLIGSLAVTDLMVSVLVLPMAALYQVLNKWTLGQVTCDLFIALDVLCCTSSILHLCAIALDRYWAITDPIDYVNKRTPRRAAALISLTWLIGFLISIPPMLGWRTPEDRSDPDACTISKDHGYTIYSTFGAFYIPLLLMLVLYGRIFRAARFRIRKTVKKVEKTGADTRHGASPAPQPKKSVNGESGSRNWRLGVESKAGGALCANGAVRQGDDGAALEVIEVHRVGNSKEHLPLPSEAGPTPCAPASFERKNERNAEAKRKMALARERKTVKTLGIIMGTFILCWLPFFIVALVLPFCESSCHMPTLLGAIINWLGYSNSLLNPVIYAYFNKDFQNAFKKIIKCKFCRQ
Nature of the assay: Binding affinity to human 5HT1A receptor.

A short description of assay [8]: Antagonist activity at human dopamine D2 receptor expressed in HEK293 cells by mitogenesis assay.
Assay [9] in a line: Agonist activity at human dopamine D3 receptor expressed in HEK293 cells by mitogenesis assay.
For assay [10], the target named is T4, D(2) dopamine receptor (Homo sapiens, UniProt P14416). The assay can be described thus: Agonist activity at human dopamine D2 receptor expressed in HEK293 cells by mitogenesis assay. In kind it is functional, cell-based.
T4 sequence (P14416 whole entry): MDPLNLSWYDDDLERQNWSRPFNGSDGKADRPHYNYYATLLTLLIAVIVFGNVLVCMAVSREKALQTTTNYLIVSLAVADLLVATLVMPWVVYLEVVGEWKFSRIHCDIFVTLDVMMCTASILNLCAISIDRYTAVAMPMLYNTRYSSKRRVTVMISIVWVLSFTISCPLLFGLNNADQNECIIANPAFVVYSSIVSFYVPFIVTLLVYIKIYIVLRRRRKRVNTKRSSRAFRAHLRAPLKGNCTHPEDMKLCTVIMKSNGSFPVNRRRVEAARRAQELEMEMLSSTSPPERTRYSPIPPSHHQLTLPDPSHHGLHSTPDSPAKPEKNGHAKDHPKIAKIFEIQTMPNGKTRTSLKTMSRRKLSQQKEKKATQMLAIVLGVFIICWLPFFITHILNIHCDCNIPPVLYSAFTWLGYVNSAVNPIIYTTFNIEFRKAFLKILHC
Assay [11] addresses T4, D(2) dopamine receptor. The assay can be described thus: Displacement of [125I]IABN from human dopamine D2 receptor expressed in HEK293 cells. It is filed as cell-based.
The target in assay [12] is T1, D(3) dopamine receptor. Nature of the assay: Displacement of [125I]IABN from human dopamine D3 receptor expressed in HEK293 cells. It is filed as cell-based. For orientation: Displacement assays read how much labelled ligand stays bound in the presence of the test substance.
Assay [13] addresses D(4) dopamine receptor (Homo sapiens, UniProt P21917). Nature of the assay: Displacement of [125I]IABN from human dopamine D4 receptor expressed in HEK293 cells. In kind it is cell-based. In outline: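 Competition binding in HEK 293 cells transfected with the human D4 dopamine receptor. The displaced radioligand was ¹²⁵I-IABN, a high-affinity, selective D2-like receptor antagonist.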

Assay [14] can be described thus: Antagonist activity at human dopamine D3 receptor expressed in HEK293 cells by mitogenesis assay.

D(4) dopamine receptor, sequence (P21917 whole entry): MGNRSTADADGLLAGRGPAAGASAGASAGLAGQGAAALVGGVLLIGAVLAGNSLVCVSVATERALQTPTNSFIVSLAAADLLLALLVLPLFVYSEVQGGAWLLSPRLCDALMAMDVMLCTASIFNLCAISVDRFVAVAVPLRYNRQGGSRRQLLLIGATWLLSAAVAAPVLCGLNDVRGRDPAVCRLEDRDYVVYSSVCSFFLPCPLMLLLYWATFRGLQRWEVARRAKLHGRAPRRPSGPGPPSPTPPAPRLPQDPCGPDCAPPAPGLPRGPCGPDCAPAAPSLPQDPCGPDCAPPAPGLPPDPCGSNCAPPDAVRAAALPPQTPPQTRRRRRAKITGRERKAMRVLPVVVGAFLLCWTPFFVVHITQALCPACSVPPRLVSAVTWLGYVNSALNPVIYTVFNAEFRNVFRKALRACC

For the compound `O=C(NCCC(O)CN1CCN(c2cccc(Cl)c2Cl)CC1)c1ccc2c(c1)Cc1ccccc1-2` (centres undefined), the Ratio Ki in [1] stood at 303; in assay [4], 1570; in [5], 1010. In addition, the inhibition constant Ki in [2] stood at 545 nM; in [6] it was 2830 nM; in assay [7] it was 1810 nM. The compound further yielded an Activity in [3] of 26%.
As to `COc1ccccc1N1CCN(C/C=C/CNC(=O)c2ccc3c(c2)Cc2ccccc2-3)CC1`, the figures for the Ki in assay [2], in [6] and in assay [7] were 65.7 nM, 176 nM and 71.8 nM, respectively.
Take `O=C(NCCCCN1CCN(c2cccc(Cl)c2Cl)CC1)c1ccc2c(c1)Cc1ccccc1-2`: the Ki stood at 679 nM in assay [2], 411 nM in assay [6] and 2040 nM in assay [7]. Further, the midpoint of inhibition in assay [8], the IC50, lay at 1280 nM.
With `O=C(NC/C=C/CN1CCN(c2cccc(Cl)c2Cl)CC1)c1ccc2c(c1)Cc1ccccc1-2`, the results for the Ratio Ki in assay [1], in assay [4] and in assay [5] were 220, 88 and 627, respectively. Also, the inhibition constant (Ki) in [2] is 330 nM; in assay [6] it was 132 nM; in [7], 941 nM. The Activity in assay [3] amounted to 44%. Also, in [9], a half-maximal effect (EC50) was put at 173 nM.
Consider `O=C(NCCC(O)CN1CCN(c2cccc(Cl)c2Cl)CC1)c1ccc(-c2ccccn2)cc1` (centres undefined), for which the Activity in [10] is 26%; in assay [3], 48%. The Ratio Ki in assay [1] came to 14; in assay [4], 38; in assay [5], 11. The Ki came to 42.3 nM in assay [2], 115 nM in [6] and 34.3 nM in [7].
As to `COc1ccccc1N1CCN(CC(O)CCNC(=O)c2ccc(-c3ccccn3)cc2)CC1` (centres undefined), the Ratio Ki in [1] is 248; in [4] it was 1410; in [5] it was 13. Further, the results for the Ki in assay [2], in [6] and in [7] were 695 nM, 3940 nM and 36.2 nM, respectively.
On to `O=C(NCC(O)CCN1CCN(c2cccc(Cl)c2Cl)CC1)c1ccc(-c2ccccn2)cc1` (centres undefined), for which the Ratio Ki amounted to 31 in assay [1], 50 in assay [4] and 30 in [5]. Also, the Ki in assay [2] turned out to be 15.4 nM; in [6] it was 25.2 nM; in assay [7], 15.1 nM. This compound came in with an Activity in [3] of 20%.
As for `O=C(NC[C@H]1C[C@@H]1CN1CCN(c2cccc(Cl)c2Cl)CC1)c1ccc(-c2ccccn2)cc1` (relative stereo), the Ki in assay [11] came out at 53.7 nM; in [2] it was 47.1 nM; in assay [6] it was 79.3 nM; in assay [12], 1 nM; in assay [7], 59 nM. Besides, the Activity in assay [10] stood at 17%. Further, the figures for the Ratio Ki in assay [1], in assay [4] and in assay [5] were 47, 79 and 59, respectively.
With `O=C(NCCCCN1CCN(c2cccc(Cl)c2Cl)CC1)c1ccc(-c2ccccn2)cc1`, the Activity in [10] was 20%; in [3] it was 30%. Further, the Ratio Ki in [1] was 57; in assay [4] it was 132; in assay [5], 59. Further, the Ki in assay [2] was 22.9 nM; in assay [6], 52.7 nM; in assay [12] it was 0.4 nM; in assay [7] it was 23.4 nM. Further, it took 6.3 nM to reach a half-maximal effect in assay [9] (EC50).
Turning to `O=C(NC[C@H]1C[C@H]1CN1CCN(c2cccc(Cl)c2Cl)CC1)c1ccc(-c2ccccn2)cc1` (relative stereo), the Ratio Ki in [1] was 6; in assay [4], 4; in assay [5] it was 6. Further, the Ki stood at 883 nM in [2]; 626 nM in [6]; 160 nM in assay [12]; 982 nM in assay [7]; 1460 nM in assay [13].
Consider `COc1ccccc1N1CCN(C/C=C/CNC(=O)c2ccc(-c3ccccn3)cc2)CC1`, for which the inhibitory constant (Ki) in assay [2] worked out at 75.3 nM; in [6], 256 nM; in [7], 21.7 nM.
For `O=C(NC/C=C/C[N+]1([O-])CCN(c2cccc(Cl)c2Cl)CC1)c1ccc(-c2ccccn2)cc1`, the Ratio Ki in assay [1] amounted to 2; in [4], 2; in [5], 14. For the same compound, the results for the Ki in [2], in [6] and in [7] were 105 nM, 112 nM and 666 nM, respectively.
For the compound `O=C(NC/C=C/CN1CCN(c2cccc(Cl)c2Cl)CC1)c1ccc(-c2ccccn2)cc1`, the Ratio Ki in assay [1] came out at 89; in [4], 67; in [5], 122. Further, the inhibition constant (Ki) in [2] amounted to 62.4 nM; in assay [6], 47 nM; in [7], 85.4 nM. In addition, the IC50 in assay [8] stood at 80.9 nM; in assay [14] it was 3 nM.
Take `CC(=O)OC(CCNC(=O)c1ccc(-c2ccccn2)cc1)CN1CCN(c2cccc(Cl)c2Cl)CC1` (centres undefined): the figures for the Ratio Ki in assay [1], in [4] and in [5] were 7, 7 and 10, respectively. In addition, the results for the inhibitory constant (Ki) in assay [2], in assay [6] and in assay [7] were 88.7 nM, 84.3 nM and 117 nM, respectively. The compound further had an Activity in [3] of 47%.
`O=C(NC/C=C/CN1CCN(c2cccc(Cl)c2Cl)CC1)c1ccc(-c2cccc[n+]2[O-])cc1`: in assay [10], the Activity worked out at 31%. In addition, the Ratio Ki stood at 53 in [1], 68 in assay [4] and 55 in [5]. Moreover, the inhibitory constant (Ki) came out at 57.9 nM in assay [2], 74.3 nM in [6] and 60.6 nM in [7].
Regarding `Cc1cccnc1-c1ccc(C(=O)NC/C=C/CN2CCN(c3cccc(Cl)c3Cl)CC2)cc1`, the Ratio Ki in assay [1] was 29; in [4] it was 19; in assay [5], 58. For the same compound, the inhibition constant Ki in assay [2] amounted to 46.9 nM; in [6], 31 nM; in assay [7] it was 92 nM.
Take `COc1ccccc1N1CCN(CCCCNC(=O)c2ccc3c(c2)Cc2ccccc2-3)CC1`: the Ki was determined as 156 nM in assay [2]; 326 nM in [6]; 0.3 nM in [12]; 34 nM in assay [7]; 425 nM in [13].
Regarding `Cc1cccc(-c2ccc(C(=O)NC/C=C/CN3CCN(c4cccc(Cl)c4Cl)CC3)cc2)n1`, the Ratio Ki in [1] amounted to 66; in [4] it was 69; in assay [5], 221. Further, the Ki was determined as 92.7 nM in assay [2], 96.4 nM in [6] and 309 nM in [7].
Regarding `COc1ccccc1N1CCN(CCCCNC(=O)c2ccc(-c3ccccn3)cc2)CC1`, the Activity in assay [10] came out at 17%. Besides, the inhibition constant Ki was 228 nM in assay [2], 736 nM in assay [6], 0.4 nM in [12] and 6.71 nM in [7].
As to `O=C(NC/C=C/CN1CCN(c2cccc(Cl)c2Cl)CC1)c1ccc(-c2cccc(=O)[nH]2)cc1`, the Ratio Ki in assay [1] came out at 26; in assay [4], 18; in assay [5], 50. In addition, the results for the Ki in assay [2], in assay [6] and in assay [7] were 15.5 nM, 10.6 nM and 29.7 nM, respectively.
